Results on seven compounds are retold here after ChEMBL document CHEMBL2346509, “Novel R-roscovitine NO-donor hybrid compounds as potential pro-resolution of inflammation agents” (2013).

Structures are written as SMILES. The source made the active and inactive calls. The rule behind the calls is not given here.

The test system of test [1] is Neutrophil. The experiment in a line: Induction of apoptosis in human neutrophils assessed as pre-necrotic cells after 6 hrs by annexin V/propidium iodide staining based flow cytometric analysis. It counts as functional, cell-based. The gist of the method:
(§1)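 Neutrophils isolated from peripheral blood of healthy volunteers (>96% purity), resuspended at 5 × 10^6/mL in IMDM with penicillin, streptomycin and 0.1% w/v BSA. Compounds from 50 mM DMSO stocks (final DMSO 0.04–0.12%) were added just before cells, in duplicate, at 37 °C, 5% CO2. Cells were stained with annexin V in Ca-containing HBSS on ice for 10 min in the dark, PI was added, and cells were analysed by flow cytometry. Diff-Quick morphology confirmed results.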
A general note: In flow cytometry, cells or beads pass a laser one at a time.

The subject of test [2] is Neutrophil. Kind of test: Induction of apoptosis in human neutrophils at 10 uM by annexin V/propidium iodide staining based flow cytometric analysis. It counts as functional, cell-based. The following applies: TDE = time-dependent effect. The gist of the method: as §1
Test [3] has as its system Neutrophil. Kind of test: Induction of apoptosis in human neutrophils assessed as viable cells at 3 uM after 6 hrs by annexin V/propidium iodide staining based flow cytometric analysis. It counts as functional. The following applies: read-out: Activity. The gist of the method: as §1
The subject of test [4] is Neutrophil. Kind of test: Induction of apoptosis in human neutrophils assessed as secondary necrosis at 10 uM after 8 hrs by annexin V/propidium iodide staining based flow cytometric analysis.
Test [5] deals with Neutrophil. The experiment in a line: Induction of apoptosis in human neutrophils assessed as cellular shrinkage and nuclear pyknosis at 3 uM after 6 hrs by light microscopy analysis. It counts as functional, cell-based. In a few lines: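 Neutrophils isolated from healthy volunteers' citrated blood by dextran sedimentation and a density gradient (granulocytes at the 70:81 boundary, >96% pure). Cells at 5 × 10^6/mL in IMDM with penicillin/streptomycin and 0.1% BSA, 37 °C, 5% CO2, treated in duplicate. Final DMSO 0.04–0.12%. Cells cytocentrifuged, methanol-fixed 2 min, Diff-Quick stained, and scored for apoptotic morphology at 40× and 100×.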

Test [6] concerns Neutrophil. Kind of test: Induction of apoptosis in human neutrophils assessed as pre-necrotic cells at 3 uM after 6 hrs by annexin V/propidium iodide staining based flow cytometric analysis in presence of PTIO. It counts as functional, cell-based. The gist of the method: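 Healthy-volunteer neutrophils (>96% pure) at 5 × 10^6/mL in IMDM with 0.1% BSA and penicillin/streptomycin, 37 °C, 5% CO2, in duplicate. Co-incubated with the NO scavenger PTIO, made directly in IMDM. Final DMSO 0.04–0.12%. Cells stained with annexin V (1/500 in CaCl2–HBSS binding buffer) 10 min on ice in the dark, then PI added before flow cytometry.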

For test [7], the system named is Neutrophil. Kind of test: Induction of apoptosis in human neutrophils assessed as necrotic cells at 3 uM after 6 hrs by annexin V/propidium iodide staining based flow cytometric analysis. It counts as functional. The gist of the method: as §1
The test system of test [8] is Neutrophil. Kind of test: Induction of apoptosis in human neutrophils assessed as pre-necrotic cells at 3 to 10 uM after 6 hrs by annexin V/propidium iodide staining based flow cytometric analysis in presence of ODQ. It counts as functional, cell-based. The gist of the method:
(§2)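 Human blood neutrophils at 5 × 10^6/mL in IMDM/0.1% BSA with antibiotics were pre-incubated for 15 min with L-NAME (prepared in IMDM) or with ODQ (10 μM; from a 10 mM stock in 0.01% NaOH). Test compounds were then added from DMSO stocks and cells cultured in duplicate at 37 °C, 5% CO2. Apoptosis was read by annexin V/PI flow cytometry.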

The test system of test [9] is Neutrophil. The experiment in a line: Induction of apoptosis in human neutrophils assessed as pre-necrotic cells at 3 uM after 6 hrs by annexin V/propidium iodide staining based flow cytometric analysis. It counts as functional. The gist of the method:
as §1

For test [10], the system named is Neutrophil. Kind of test: Induction of apoptosis in human neutrophils assessed as pre-necrotic cells at 3 to 10 uM after 6 hrs by annexin V/propidium iodide staining based flow cytometric analysis in presence of L-NAME. It counts as functional, cell-based. In a few lines: as §2
Test [11] concerns Neutrophil. Kind of test: Induction of apoptosis in human neutrophils assessed as apoptotic cells at 3 uM after 6 hrs by annexin V/propidium iodide staining based flow cytometric analysis. It counts as functional. The gist of the method:
as §1

As to `CC[C@H](CO)Nc1nc(NCc2ccc(OCc3nonc3C(N)=O)cc2)c2ncn(C(C)C)c2n1`, the Activity result in the test with Neutrophil [1] is “Dose-dependent effect”.
Turning to `CC[C@H](CO)Nc1nc(NCc2ccccc2)c2ncn(C(C)C)c2n1` [SELICICLIB], the Activity entry is “tde” with Neutrophil [2], 0.386% with Neutrophil [7], 0.033% in the test on Neutrophil [9] and 6.98% in the test on Neutrophil [11]. For the same compound, the viability at 3 µM with Neutrophil [3] worked out at 92.6%. Also, the outcome in the test on Neutrophil [4], with Neutrophil [5], in the test with Neutrophil [6], with Neutrophil [8] and in the test on Neutrophil [10] was Active.
With `CN1C(=O)[C@]23CC4=CC=C[C@H](O)[C@H]4N2C(=O)[C@@]1(CO)SS3`, the outcome in the test on Neutrophil [6] was Active.
Consider `CC[C@H](CO)Nc1nc(NCc2ccc(OCCCO[N+](=O)[O-])cc2)c2ncn(C(C)C)c2n1`, for which the Activity entry is “Dose-dependent effect” in the test on Neutrophil [1]; “tde” in the test with Neutrophil [2]; 0.63% with Neutrophil [7]; 0.017% in the test with Neutrophil [9]; 86.9% with Neutrophil [11]. Moreover, the viability at 3 µM in the test on Neutrophil [3] turned out to be 12.5%. Further, the result with Neutrophil [4], in the test with Neutrophil [5], with Neutrophil [8] and in the test with Neutrophil [10] was Active. In addition, in the test on Neutrophil [6], the result was inactive.
As to `CC[C@H](CO)Nc1nc(NCc2ccc(OCc3no[n+]([O-])c3C(N)=O)cc2)c2ncn(C(C)C)c2n1`, the figures for the Activity result in the test with Neutrophil [1] and in the test on Neutrophil [2] were “Dose-dependent effect” and “tde”, respectively. Further, the outcome in the test on Neutrophil [4], in the test on Neutrophil [8] and in the test on Neutrophil [10] was Active.
For `CC[C@H](COC(=O)CCCO[N+](=O)[O-])Nc1nc(NCc2ccccc2)c2ncn(C(C)C)c2n1`, the Activity entry in the test with Neutrophil [1] was “Dose-dependent effect”; in the test with Neutrophil [2] it was “tde”. The result in the test on Neutrophil [4], with Neutrophil [8] and in the test with Neutrophil [10] was Active.
With `CC[C@H](CO)Nc1nc(NCc2ccc(OCCCOC)cc2)c2ncn(C(C)C)c2n1`, in the test on Neutrophil [1], the Activity result was “Dose-dependent effect”. The outcome in the test on Neutrophil [8] and with Neutrophil [10] was Active.
